Key:
Type in all cases: ADME, organism-based
[1] = Oral bioavailability in CD1 mouse at 10 mg/kg; details: in vivo
How it was run: (§1)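 Mouse PK: oral dose 10 mg/kg in 2.5% EtOH, 1 drop Tween-80, 25% PEG400 in PBS; iv dose 3 mg/kg in 2.5% EtOH, 5% DMSO, 1 drop Tween-80, 25% PEG400 in PBS. Oral bioavailability, iv half-life, oral AUC and Cmax derived from plasma profiles.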

[2] = Half life in CD1 mouse at 3 mg/kg, iv; set-up: dose 3 mg/kg, route intravenous; details: in vivo; how it was run: as §1
[3] = AUC in CD1 mouse at 10 mg/kg, po; set-up: dose 10 mg/kg, route oral; details: plasma; how it was run: as §1
[4] = Cmax in CD1 mouse at 10 mg/kg, po; set-up: dose 10 mg/kg, route oral; details: in vivo; how it was run: as §1

bioavailability [1]: 93%
half-life [2]: 1.5 h
AUC [3]: 1500 ng·h/mL
Cmax [4]: 500 ng/mL
SMILES: CC1(c2nc3c(C(N)=O)cccc3[nH]2)CCCCN1 (centres undefined)
